# Test: Toxicity liver stage against HepG2, at 10uM
# Format: cell-based
# Set-up: test concentration 10 uM, cell line HepG2-A16-CD81EGFP
# Conditions: human, HepG2-A16-CD81EGFP cells; read-out: INHIBITION
# Summary of the method: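 Uninfected HepG2-A16-CD81EGFP cells, 3 × 10^3 per well, 1536-well, plated on prespotted compound at 10 μM final, parasite-free screening media added to match infected plates; puromycin 10 μM positive, DMSO 0.5% negative; run in parallel with 48 h PbLuc assay at 37 °C, 5% CO2; viability by CellTiter-Glo luminescence, normalized to controls.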
row,SMILES,cytotoxicity at 10 µM [%]
1,NC(=O)c1nc(CC(=O)Nc2cccc(C(F)(F)F)c2)no1,0.493
2,CCCc1nc2c(c(C)c(C)n2Cc2ccncc2)c(N)c1CC,14.3
3,CC(C)CNC(=O)c1[nH]nc(C2CC2)c1Br,2.71
4,Cn1ncc(C(=O)OCC2CC(=O)N(c3ccccc3)C2)c1C(F)F (stereo not given),1.93
5,Cc1cc(C(=O)NCCN2CCCCCC2)nn1C(C)(C)C,2.45
6,Cc1noc([C@H]2COC[C@H]3CN(C(=O)Cc4ccccc4F)C[C@H]32)n1,-8.52
7,Cn1cc(C(C)(O)CNc2ccc(Cl)c(C#N)n2)cn1 (stereo not given),3.97
8,COc1ccc(C(=O)NCCCNc2ccc(C(F)(F)F)cn2)cc1,-3.87
9,CCNc1ncc(C(=O)N2CCOC(CCCC(C)C)C2)cn1 (stereo not given),10.3
10,CC(O)CN(C)C(=O)Nc1ccn(-c2cccc(C(F)(F)F)c2)n1 (stereo not given),4.85
11,COc1cc(C(C)NCc2ncccc2C)ccc1SC(F)F (stereo not given),-8.47
12,O=C(c1cnccn1)N1CCCC2(COCCN(CC3CC3)C2)C1 (stereo not given),1.39
13,O=C(Nc1nncs1)N(Cc1cccc(O)c1)C1CC1,4.14
14,CCOc1ncccc1NC(=O)NC1CCCN(S(C)(=O)=O)C1 (stereo not given),-3.62
15,COc1cc(CNC(=O)Nc2cc(C(F)(F)F)c[nH]c2=O)ccn1,1.53
16,COc1cccc(N2CCC(CNC(=O)CN3CSCC3=O)C2)c1 (stereo not given),0.342
17,Cc1nc(C)n(CC2CCCN(Cc3ccc(F)cc3C#N)C2)n1 (stereo not given),-10.8
18,CCN1CC2(CC1=O)CN(C(C)=O)CCN(C(=O)c1ccco1)C2 (stereo not given),-8.92
19,COc1cc(C(=O)N2CCCC(CNS(C)(=O)=O)C2)cc(OC)c1C (stereo not given),-7.69
20,O=C(Nc1ccc(-c2csnn2)cc1)N1CCC(N2CCCC2)C1 (stereo not given),-8.79
21,CC(C)N(Cc1ccc(Cl)c(Cl)c1)C(=O)Cn1cncn1,4.19
22,COc1ccc(C(=O)N(C)Cc2cccc(C#N)c2)c(OC)c1OC,-17.1
23,COCC(C)NC(=O)CN1CCC(CO)CC1 (stereo not given),-6.16
24,C1CC(N2Cc3nnn(CC4CC4)c3C(COCC3CC3)C2)C1 (stereo not given),5.57
25,COc1nc2ccn(CCNc3cc(C)ccn3)c(=O)c2cc1C#N,11.7
26,Cc1cc(CN(C)C(=O)CN2CC3(CCNCC3)OC2=O)n(C)n1,9.81
27,CNc1cc2c(nn1)CCN(C(=O)c1ccc3c(c1)OCO3)C2,6.85

row,SMILES,cytotoxicity at 10 µM [%]
1,CN(C)C(=O)N1CCn2nc(CNC(=O)CCC(F)(F)F)cc2C1,5.6
2,COCC(O)CN1CC(C)(C)CN(C(=O)CCc2ccccc2)CC1=O (stereo not given),-1.83
3,O=C(c1cccc(S(=O)(=O)NCCc2cscn2)c1)N1CCOCC1,5.67
4,O=C(Nc1cccc(N2CCN(CC3CC3)CC2)c1)C1CCCO1 (stereo not given),-1.23
5,Cc1ncsc1CCN(C)C(=O)CN1CC2(CCCC2)CC1=O,2.19
6,CC(=O)Nc1nc(CN2CCCC2c2cnn(C)c2)cs1 (stereo not given),-11.8
7,Cc1c(C(=O)O)cnn1-c1ccc(-c2nc(C3CC3)no2)cn1,0.88
8,COc1c(CNCc2cccnc2N2CCCCC2)c(C)nn1C,-151
9,CC1CCN(C(=O)C2CCN(c3ccc(Cl)cc3C#N)CC2)CC1,11.8
10,CCOc1cc(C(=O)N2CCCC(n3nc(C)nc3C)C2)ccn1 (stereo not given),-5.99
11,CCNC(c1cccnc1)c1ccc(F)cc1F (stereo not given),-2.34
12,O=C([C@@H]1CC[C@@H]2[C@@H](CCN2CCOCc2ccccc2)O1)N1CCCC1,-110
13,Cc1c(C(=O)NS(=O)(=O)c2ccc(F)cc2)cnn1CC(C)C,-6.63
14,CCN1CC(C(=O)N2CC(Oc3ccccc3F)C2)CC1=O (stereo not given),-2.49
15,CC(NC(=O)CSCC#N)c1cccc(NC(=O)c2ccccc2)c1 (stereo not given),-1.79
16,CC(C)(O)CN1CCN(C(=O)c2ccc3c(c2)COC3)CC1,-0.644
17,CNc1cc(CNC(=O)c2ccccc2)nc(-c2ccncc2)n1,0.462
18,CCn1cc(-c2cc(C(F)F)n3nc(CCC(=O)O)nc3n2)cn1,-2.78
19,CC(C)(C)S(=O)(=O)CCNC(=O)c1cnc(-c2ccccc2)nc1,2.92
20,CCN1CCN(C(C)CNC(=O)Nc2nnc(C(C)C)s2)CC1 (stereo not given),1.06
21,CC(C)=CCN1C[C@@H]2CC[C@H]1CN(C(=O)Cn1c(C)cc(C)nc1=O)C2,-4.36
22,Cc1cc(C)n(CC2CCCN2C(=O)c2ccc(N(C)C)nn2)n1 (stereo not given),1.53
23,COCCCN1CCN(CC2CCCO2)CC1 (stereo not given),-13.5
24,O=C(c1cccc(CO)n1)N1CCOC(c2ccc(Cl)c(Cl)c2)C1 (stereo not given),-10.4
25,CN(Cc1nnn(CC2CC2)n1)C(=O)c1ccccc1,0.889
26,CC(C)Cc1noc(-c2ccc(NCc3noc(C(C)C)n3)nc2)n1,0.178
27,Cc1cc(C(=O)N2C[C@@H]3CCCO[C@@H]3[C@H](N(C)C(C)C)C2)c(C)[nH]1,10.2

row,SMILES,cytotoxicity at 10 µM [%]
1,Cn1nnc2cc(C(=O)N3CCC(Nc4cccnn4)CC3)ccc21,-2.85
2,COc1cc(CCC(=O)N2CCC(c3cc4nccnc4[nH]3)CC2)on1,3.67
3,CN1CCCN(S(=O)(=O)c2cnn(C)c2)c2cc(Cl)ccc21,7.41
4,Cc1noc([C@@H]2C[C@H]3OCC[C@H]3N(Cc3ccoc3)C2)n1,-71.4
5,O=C([C@H]1C[C@H]2[C@H](CCN2Cc2cccs2)O1)N1CCOCC1,0.582
6,CC(C)CC(=O)N1CC[C@H]2N(C)CC[C@@]2(C(=O)Nc2ccccc2)CC1,-4.71
7,Cc1nccc(N2CCCC2CCNS(C)(=O)=O)n1 (stereo not given),0.146
8,CN1CCCC(c2nccnc2-c2cccc(C(F)(F)F)c2)C1 (stereo not given),7.75
9,CC(C)NC(=O)CNC(=O)C12CCC(=O)N1c1cc(Cl)ccc1S2 (stereo not given),11.7
10,COCCC(=O)N1CC[C@@H](N2CCOCC2)[C@@H]1Cc1ccccc1,-70.4
11,CNc1cncc(C2CCCN2Cc2ccnc(C)n2)n1 (stereo not given),-11.4
12,Cc1c(C)n(Cc2ccccn2)c2nc3c(c(N)c12)CCCCCC3,9.15
13,O=C(NN1CCCc2ccccc21)c1c[nH]c(=O)[nH]1,8.73
14,Cc1cnc(CNc2ccccc2CN(C)C(=O)c2cccs2)o1,-3.83
15,CN1CCOC[C@H]1c1nc(C(C)(C)C)c[nH]1,5.08
16,CCN(C(=O)COc1nc(Cc2ccc(F)cc2)no1)C1CC1,5.09
17,COCCNC(=O)c1sc2ccccc2c1C1CCC(CN)CC1 (stereo not given),-2.98
18,COCCN1CCN(CC(O)c2ccc(OC(F)(F)F)cc2)CC1 (stereo not given),-22.1
19,CC(=O)N1CCC2(CCN(C(=O)c3ccc(Cl)c(C(F)(F)F)c3)CC2)C1,-4.48
20,CCS(=O)(=O)N1CCO[C@H]2[C@H](OCCCn3cccn3)CC[C@@H]21,-5.04
21,CCOc1cccc(CNc2cncc(-n3cccn3)n2)c1,-0.363
22,COc1c(CNCCC(=O)Nc2cccc(C)n2)c(C)nn1C,12.6
23,O=C(N1CCCC1)N1CCC2(CC1)CN(c1cccnc1)C(=O)CO2,-99.6
24,O=C(C1CCOCC1)N1CCC2(CC1)CN(c1ccsc1)C(=O)CO2,-63.4
25,OC(COCc1ccc2c(c1)OCO2)CN1CC(n2cccn2)C1 (stereo not given),-5.89
26,Cc1ccsc1C(=O)N1CCCC(c2[nH]ncc2S(C)(=O)=O)C1 (stereo not given),-5.39
